# TLR9-MyD88 inh – TLR9-MyD88 interaction inhibition; Q9NR96+Q99836; CHO BLA complementation TLR9-MyD88, CCF4 FRET ratio; inhibition, % at 4.98 µM; actives 0.21% (n = 340,000);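 active means inhibition above the mean over all tested compounds plus 3 SD, cut at about 21% in these data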;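 further: 0% = DMSO only wells and 100% = clavulanate BLA inhibitor control wells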
# NOD2 RIPK2 PPI – NOD2-RIPK2 protein interaction inhibition | O43353 | CHO BLA complementation NOD2-RIPK2, CCF4 ratio | inhibition, % at 4.98 µM | actives 0.38% (n = 360,000); in the data active means inhibition above about 21%;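 further: 0% = vehicle only and 100% = reference blocker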
# Target sequence (O43353 whole entry, looked up): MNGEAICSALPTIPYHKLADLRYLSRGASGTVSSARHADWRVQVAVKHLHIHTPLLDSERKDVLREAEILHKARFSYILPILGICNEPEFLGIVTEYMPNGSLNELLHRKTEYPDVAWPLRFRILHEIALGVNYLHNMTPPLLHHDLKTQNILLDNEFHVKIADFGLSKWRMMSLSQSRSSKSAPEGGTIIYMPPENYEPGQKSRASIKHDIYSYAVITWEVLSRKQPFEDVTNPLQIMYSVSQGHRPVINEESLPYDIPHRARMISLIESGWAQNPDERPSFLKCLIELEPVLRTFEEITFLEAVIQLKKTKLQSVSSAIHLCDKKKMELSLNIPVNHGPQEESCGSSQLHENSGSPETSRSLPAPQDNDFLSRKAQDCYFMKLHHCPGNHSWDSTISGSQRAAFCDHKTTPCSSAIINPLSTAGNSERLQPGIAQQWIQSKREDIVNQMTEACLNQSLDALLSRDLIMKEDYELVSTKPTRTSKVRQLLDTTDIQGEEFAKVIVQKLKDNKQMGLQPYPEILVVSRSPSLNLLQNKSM
# MC4R ag barr – human MC4R agonism via beta-arrestin | activation, % at 8.9 µM | U2OS MC4R beta-arrestin complementation, luminescence; percent of melanotan II response, DMSO zero | P32245 | AID 540308 | actives 0.98% (n = 360,000);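 active means activation above a per-plate cutoff, the mean activation of sample wells on that plate plus 3 SD, cut at about 8% in these data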
# TLR4-MyD88 BLA – blocks binding of human TLR4 to MyD88; HeLa CL3-4 TLR4/MyD88 BLA complementation, FRET ratio; actives 0.18% (n = 200,000); inhibition, % at 8.4 µM; O00206+Q99836; in the data active means inhibition above about 25%;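 further: 0% = vehicle and 100% = reference inhibitor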
# MC4R antag cAMP – blocks human MC4R cAMP signaling. MC4R-expressing cells, MTII-stimulated cAMP, LANCE TR-FRET. inhibition, % at 6.5 µM. actives 0.48% (n = 360,000). AID 540295;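 active means inhibition above its plate's cutoff, the mean of tested wells on that plate plus 3 SD, cut at about 29% in these data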;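 further: 0% = Melanotan II alone and 100% = Melanotan II plus saturating MCL0020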
#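 material = U2OS cells stably expressing human melanocortin 4 receptor (MC4R) | also added = Melanotan II challenge | dosing = single nominal compound dose of 6.5 µM | detection = TR-FRET with Eu-cAMP and labeled anti-cAMP, 671 nm | replication = singlicate | timing = compound 30 min, challenge 1 h, detection 1 h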
# beta cell repl – induces beta-cell replication in MIN6 cells. proliferation, % at 10 µM. MIN6 cells proliferation, ATPlite luminescence, 48 h; cells starved in 0.2% serum; 100% = growth in 10% serum. actives 0.29% (n = 330,000);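 active means compounds whose signal lies at least 3.5 SD above the mean of all wells on their plate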;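 further: 0% = DMSO-treated cells in low-serum medium and 100% = 10% serum control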
# NOD2 RIPK2 conf – confirmation of human NOD2-RIPK2 interaction inhibitors. actives 70% (n = 1,200). inhibition, % at 4.98 µM. shares compounds with NOD2 RIPK2 PPI. AID 624370. CHO cells, NOD2-RIPK2 BLA complementation, CCF4 FRET;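 active means mean inhibition across replicates above a set limit taken from the earlier primary screen, cut at about 21% in these data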;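 further: 0% = DMSO-only wells and the high end = clavulanate BLA-blocked wells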
# BLA counter – NOD2-RIPK2 counterscreen BLA reporter activity. actives 57% (n = 1,200). inhibition, % at 4.98 µM. shares compounds with NOD2 RIPK2 PPI. CHO BLA reporter, CCF4 FRET ratio. AID 624371;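 active means mean inhibition above the low-control mean inhibition plus three low-control SD, cut at about 11% in these data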;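 further: 0% = DMSO only wells and 100% = clavulanate high control wells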
# Active calls of the source: *; · = no result given. Sampled rows, rich in hits. Any-hit rate of the full collection: about 2.1%.
SMILES,TLR9-MyD88 inh,NOD2 RIPK2 PPI,MC4R ag barr,TLR4-MyD88 BLA,MC4R antag cAMP,beta cell repl,NOD2 RIPK2 conf,BLA counter
COCC(=O)Nc1nc2n(n1)C(c1ccccc1)CC(c1ccc(OC)cc1)N2 (configuration not stated),13,28*,-2,-2,-4,0,26*,26*
Cc1ccc(Nc2nc(N)c([N+](=O)[O-])c(NCc3ccco3)n2)cc1,-4,25*,8,10,-6,1,8,-2
O=C(Nc1ccc(Cc2ccncc2)cc1)c1ccc([N+](=O)[O-])o1,7,21*,-2,·,12,-4,32*,16*
O=C(CN1CCCN(Cc2ccc(F)cc2Cl)C1=O)NC1CCCCCCC1,0,3,1,-11,6,-5,·,·
C=CCOc1ccccc1C(=O)/C=C1/C(=O)Nc2ccccc21,17,65*,-1,·,-6,-7,55*,0
CCN1C(=O)/C(=C2/Sc3ccc(OC)cc3N2C)SC1=Nc1ccc(C(C)=O)cc1,·,·,·,1,·,·,·,·
N#CC(=C1C=CC(=NO)C(Cl)=C1)c1ccccc1,·,32*,·,·,·,·,39*,14*
COc1ccc(CC2C(=O)NC(C)C(=O)N(C)C3Cc4ccc(cc4)Oc4cc(ccc4O)CC(C(=O)NC(C)C(=O)NC(C)C(=O)N2C)N(C)C3=O)cc1 (configuration not stated),-2,22*,-4,·,-2,·,26*,-2
CC(=O)c1cccc(NC(=O)CSc2nnc(-c3ccc(S(=O)(=O)N4CCCC4)cc3)o2)c1,-12,-1,4,1,24,-2,·,·
CCCCCNC(=O)C(C1CC1)n1c(=O)c(-c2cc3ccccc3[nH]2)nc2ccccc21 (configuration not stated),·,45*,·,·,·,·,37*,64*
COc1cccc(Nc2nc(N)c([N+](=O)[O-])c(N3CCOCC3)n2)c1,-3,4,-1,·,11,-2,·,·
CCOC(=O)c1cc(C(=O)NC(C)c2ccccc2)c(C)[nH]c1=O (configuration not stated),-6,-9,-3,-8,26,1,·,·
Cc1ccc(NC2CCCN(C(=O)CCN3CCOCC3)C2)cc1C (configuration not stated),-1,-22,-3,·,4,-1,·,·
COc1ccc(CCNC(=O)C/C(C)=N/NC(=O)c2ccc([N+](=O)[O-])cc2Cl)cc1OC,-5,46*,1,·,7,0,-4,-2
O=C(N/N=C/c1cc(Cl)cc(Cl)c1O)c1ccncc1,18,32*,-1,·,13,-6,26*,26*
CS(=O)(=O)c1ccc(C(=O)OCC(=O)N2CCN(CCC3CCCCC3)CC2)cc1[N+](=O)[O-],·,55*,-3,·,15,·,58*,9
O=C1C(Cl)=C(Nc2ccc3cn[nH]c3c2)C(=O)c2ccccc21,3,91*,-4,·,-14,·,79*,28*
Cc1cc([N+](=O)[O-])ccc1-c1ccc(/C=N/NC(=O)c2ccc(Br)o2)o1,1,40*,-2,·,14,-7,32*,48*
CCOc1cc(/C=C\[N+](=O)[O-])ccc1OCC(=O)Nc1ccccc1C,20,89*,1,16,-15,-3,97*,13*
Cc1[nH]n(-c2ccccc2)c(=O)c1N=Nc1cccc(Cl)c1,-9,0,1,·,15,1,·,·
COc1ccc(-n2nc(C#N)c(Cl)cc2=O)cc1,·,49*,-3,17,-25,-5,56*,8
C=CCN(CC=C)Cc1cc(=O)oc2cc(C)c(C)cc12,·,-1,·,·,·,·,·,·
OC[C@@H]1[C@@H](c2ccccc2)C(c2cccc(Cl)c2)=NN1c1ccccc1,-4,33*,2,·,7,·,27*,54*
O=C(COc1cccc(Cl)c1Cl)Nc1ccc2c(c1)CCC2,-5,-1,5,-6,8,-2,·,·
CSc1nc2nccc(-c3ccc(Oc4ccccc4)cc3)n2n1,-4,-6,2,3,13,-2,·,·
SMILES,TLR9-MyD88 inh,NOD2 RIPK2 PPI,MC4R ag barr,TLR4-MyD88 BLA,MC4R antag cAMP,beta cell repl,NOD2 RIPK2 conf,BLA counter
O=[N+]([O-])c1ccc2nc(NN=Cc3ccc(O)cc3)sc2c1,8,23*,-4,·,10,·,25*,32*
CCN1/C(=C\c2ccc3cc(C)ccc3[n+]2CC)Sc2cc(C)c(C)cc21,-2,0,3,12,0,·,·,·
O=C(Nc1ccc2ccccc2c1)C(c1ccccc1)n1c(=O)c(-c2cc3ccccc3[nH]2)nc2ccccc21 (configuration not stated),·,47*,·,·,·,·,42*,66*
Cc1cccc(C)c1NC(=O)C(c1ccncc1)n1c(=O)c(-c2cc3ccccc3[nH]2)nc2ccccc21 (configuration not stated),·,47*,·,·,·,·,44*,63*
COc1ccccc1/C=C(/NC(=O)c1ccc(Cl)cc1Cl)C(=O)O,7,32*,-1,-7,23,-2,7,1
O=C(OC1CCOC1=O)c1ccc(CO)cc1 (configuration not stated),-2,4,2,·,4,-2,·,·
CC1=C(SCc2ccccc2)C(=O)c2ccccc2C1=O,-1,12,-2,·,8,·,·,·
COc1ccccc1-c1ccc(/C=C2\C=CC(=O)O2)o1,·,48*,-3,·,-3,-3,45*,49*
Cc1cccc(C)c1-c1ccc(CN2C(CC(C)C)C(=O)N(Cc3cn(CC4CCCCC4)nn3)CCS2(=O)=O)cc1 (configuration not stated),3,3,1,·,9,·,·,·
COc1ccc(C(=O)Cn2nc(CNc3ccc(Br)cc3)[n+]3c2CCCCC3)cc1,-8,3,-3,-22,7,-6,·,·
Cc1ccc(C(=O)c2sc3nsc(C)c3c2N)cc1,17,24*,2,5,-5,5,23*,26*
Cc1ccc(C)c(NC(=O)C(c2ccccc2)N2CCOCC2)c1 (configuration not stated),10,6,-2,-2,3,-1,·,·
C(=C\c1ccco1)/C1=NN(c2ccccc2)C(c2ccco2)C1 (configuration not stated),-23,22*,-1,15,2,-7,32*,60*
